Data: ChEMBL document CHEMBL1138320, “Discovery of potent & selective inhibitors of activated thrombin-activatable fibrinolysis inhibitor for the treatment of thrombosis” (J Med Chem, 2007)
pKi: −log10 of the molar value.

Assays:
[1] = biological target: T1, Carboxypeptidase B2 (Homo sapiens, UniProt Q96IY4); assay: Inhibition of human TAFIa
T1 sequence (Q96IY4 whole entry): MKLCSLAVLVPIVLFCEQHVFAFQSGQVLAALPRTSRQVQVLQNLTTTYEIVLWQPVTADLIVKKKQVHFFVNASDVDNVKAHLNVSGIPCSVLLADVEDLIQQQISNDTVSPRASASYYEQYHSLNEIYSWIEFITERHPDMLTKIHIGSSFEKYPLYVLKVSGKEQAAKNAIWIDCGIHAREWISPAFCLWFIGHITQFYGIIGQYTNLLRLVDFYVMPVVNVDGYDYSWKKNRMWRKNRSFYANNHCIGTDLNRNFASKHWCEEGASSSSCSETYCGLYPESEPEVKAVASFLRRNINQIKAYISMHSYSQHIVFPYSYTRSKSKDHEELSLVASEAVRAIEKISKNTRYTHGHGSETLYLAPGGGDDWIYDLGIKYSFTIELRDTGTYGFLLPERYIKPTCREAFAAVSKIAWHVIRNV

[2] = Terminal elimination in dog at 0.6 mg/kg, iv; format: ADME, organism-based, Canis lupus familiaris; design: dose 0.6 mg/kg, route intravenous; conditions: in vivo
In short: (§1)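 Single iv bolus of 0.6 mg/kg given to a dog. Total plasma clearance, volume of distribution and terminal elimination half-life were derived from the plasma pharmacokinetics.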

[3] = Oral bioavailability in human; format: ADME, organism-based; conditions: in vivo
In short: (§2)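 Human pharmacokinetics after iv and oral dosing. Oral bioavailability and Tmax were determined, including with and without co-administration with food.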

[4] = Plasma clearance in dog at 0.6 mg/kg, iv; format: ADME, organism-based, Canis lupus familiaris; design: dose 0.6 mg/kg, route intravenous; in short: as §1
[5] = Bioavailability in rat; format: ADME, organism-based; conditions: in vivo
[6] = Renal elimination in dog at 0.6 mg/kg, iv by urinary excretion studies; format: ADME, organism-based, Canis lupus familiaris; design: dose 0.6 mg/kg, route intravenous; conditions: urine, read-out: Activity
In short: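 Urinary excretion study in a dog after an iv dose. Unchanged drug recovered in the urine was quantified as a percentage of the dose.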

[7] = Hydrophilicity, log D of the compound; format: physicochemical; conditions: octanol/water
[8] = Bioavailability in dog at 1 mg/kg, po; format: ADME, organism-based, Canis lupus familiaris; conditions: in vivo
In short: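 Oral dosing at 1 mg/kg in dog for pharmacokinetic studies. Oral bioavailability was derived relative to iv dosing.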

[9] = Tmax in human; format: ADME, organism-based; conditions: in vivo; in short: as §2
[10] = tested on: Oryctolagus cuniculus; assay: Antithrombotic efficacy in anesthetized rabbit assessed as inhibition of thrombus formation at 800 nM relative to control; format: functional
In short: (§3)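 Anesthetized rabbits given compound by iv infusion to reach projected free plasma levels of about 8, 80 or 800 nM. Thrombus weight (thrombus formation) was compared with vehicle-treated animals. t-PA at 10 µg/kg/min served as comparator. Group sizes were n = 3–6, with vehicle n = 5–13.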

[11] = Volume of distribution in dog at 0.6 mg/kg, iv; format: ADME, organism-based, Canis lupus familiaris; design: dose 0.6 mg/kg, route intravenous; conditions: in vivo, read-out: Vdss; in short: as §1
[12] = tested on: Oryctolagus cuniculus; assay: Inhibition of thrombus weight in iv dosed anesthetized rabbit at 80 nM relative to control; format: functional; in short: as §3
[13] = biological target: T2, Carboxypeptidase B (Sus scrofa, UniProt P09955); assay: Inhibition of porcine pancreatic carboxypeptidase B
T2 sequence (P09955 whole entry): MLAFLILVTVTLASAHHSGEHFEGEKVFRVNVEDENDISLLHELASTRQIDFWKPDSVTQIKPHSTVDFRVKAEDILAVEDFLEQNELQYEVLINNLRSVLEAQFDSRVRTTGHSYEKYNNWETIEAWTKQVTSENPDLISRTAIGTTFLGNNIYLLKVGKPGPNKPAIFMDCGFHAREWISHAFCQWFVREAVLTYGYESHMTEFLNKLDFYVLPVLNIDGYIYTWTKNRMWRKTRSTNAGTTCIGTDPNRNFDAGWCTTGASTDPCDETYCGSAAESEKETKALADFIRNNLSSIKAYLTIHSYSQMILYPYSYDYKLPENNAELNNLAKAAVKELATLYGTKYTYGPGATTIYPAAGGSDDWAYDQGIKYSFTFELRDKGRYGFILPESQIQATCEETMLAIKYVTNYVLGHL

[14] = biological target: T3, Carboxypeptidase N catalytic chain (Homo sapiens, UniProt P15169); assay: Inhibition of human plasma carboxypeptidase N; format: cell-free
T3 sequence (P15169 whole entry): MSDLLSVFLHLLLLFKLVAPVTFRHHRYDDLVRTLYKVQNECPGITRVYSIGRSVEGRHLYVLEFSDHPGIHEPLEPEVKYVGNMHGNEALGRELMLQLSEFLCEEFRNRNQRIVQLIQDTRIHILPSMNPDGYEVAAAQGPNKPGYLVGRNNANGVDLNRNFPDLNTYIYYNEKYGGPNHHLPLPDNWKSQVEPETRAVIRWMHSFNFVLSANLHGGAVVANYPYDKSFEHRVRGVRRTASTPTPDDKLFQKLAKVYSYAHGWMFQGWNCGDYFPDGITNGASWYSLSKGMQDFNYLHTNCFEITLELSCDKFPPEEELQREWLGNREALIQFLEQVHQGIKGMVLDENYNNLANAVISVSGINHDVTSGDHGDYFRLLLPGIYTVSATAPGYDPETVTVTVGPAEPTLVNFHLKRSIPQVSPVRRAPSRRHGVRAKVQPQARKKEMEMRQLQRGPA

[15] = Selectivity for bovine pancreatic carboxypeptidase A over porcine pancreatic carboxypeptidase B

pKi [1]	Compound	further results
6.60	CCn1cnc(C[C@H](NCCN)C(=O)O)c1	
8.00	CCCn1cnc(C[C@H](CCCN)C(=O)O)c1 [UK-396,082]	half-life [2]: 1.4 h; bioavailability [3]: 23%; clearance [4]: 3.1 mL/min/kg; bioavailability [5]: 20%; dose excreted [6]: 96%; logD [7]: -2.8; bioavailability [8]: 42%; Tmax [9]: 4 h; Inhibition [10]: 36%; Vd [11]: 0.35 L/kg; Inhibition [12]: 37%
6.91	NCCN[C@@H](Cc1cn(CC2CCC2)cn1)C(=O)O	
6.63	Cn1cnc(C[C@H](NCCN)C(=O)O)c1	
< 6.15	CCCn1cnc(C[C@@H](CCCN)C(=O)O)c1	
6.57	NCCN[C@@H](Cc1cn(Cc2ccccc2)cn1)C(=O)O	
6.85	NCCCC(Cc1c[nH]cn1)C(=O)O (racemic)	
7.00	CC(C)Cn1cnc(C[C@H](NCCN)C(=O)O)c1	
7.15	CCCCn1cnc(C[C@H](NCCN)C(=O)O)c1	
6.52	NCCCC(CS)C(=O)O (racemic)	
4.77	NCCN[C@H](Cc1c[nH]cn1)C(=O)O	
7.08	CCCn1cnc(C[C@H](NCCN)C(=O)O)c1	
6.80	CCCCCn1cnc(C[C@H](NCCN)C(=O)O)c1	
8.40	NC(N)=NCCCC(CS)C(=O)O (racemic)	pKi [13]: 9.38; pKi [14]: 8.70
6.85	NCCN[C@@H](Cc1cn(CCc2ccccc2)cn1)C(=O)O	
6.95	NCCN[C@@H](Cc1cn(CCCO)cn1)C(=O)O	
7.34	CCCn1cnc(CC(CCCN)C(=O)O)c1 (racemic)	
	NCCN[C@@H](Cc1c[nH]cn1)C(=O)O	pKi [14]: < 5.00
6.37	CC(C)n1cnc(C[C@H](NCCN)C(=O)O)c1	
	O=C(O)C(CS)Cc1ccccc1 (racemic)	Selectivity ratio [15]: > 10000
